According to ChEMBL document CHEMBL4673214, “Synthesis and antibacterial bioactivities of cationic deacetyl linezolid amphiphiles” (Eur J Med Chem, 2018):
Calls of active or inactive are those of the source. The rule behind the calls is not given here.

Experiments:
Klebsiella pneumoniae [1] = experiment: Antibacterial activity against carbapenem-resistant Klebsiella pneumoniae clinical isolate 7 assessed as reduction in bacterial growth incubated for 16 to 20 hrs by CLSI-based broth microdilution method; assay type: functional; conditions: time 16-20 hrs
How it was run: (§1)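 Clinical isolates tested by broth microdilution in cation-adjusted Mueller-Hinton broth. Cultures grown 4-6 h (~10^8 CFU/mL) were diluted to ~10^6 CFU/mL and mixed 1:1 with compound serial dilutions made from 256 down to 0.5 µg/mL (pre-mixing). Plates held at 37 °C for 16-20 h, then read for growth. Each concentration run in duplicate, whole experiment at least twice.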

Enterobacteriaceae [2] = experiment: Antibacterial activity against NDM1 producing carbapenem-resistant Enterobacteriaceae clinical isolate 9 assessed as reduction in bacterial growth incubated for 16 to 20 hrs by CLSI-based broth microdilution method; assay type: functional; conditions: time 16-20 hrs; how it was run: as §1
Escherichia coli [3] = experiment: Antibacterial activity against Escherichia coli ATCC 25922 assessed as reduction in bacterial growth incubated 16 to 20 hrs by CLSI-based broth microdilution method; assay type: functional; conditions: time 16-20 hrs
How it was run: (§2)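 Broth microdilution following CLSI, in cation-adjusted Mueller-Hinton broth. Inoculum from a 4-6 h culture (~10^8 CFU/mL), diluted to ~10^6 CFU/mL. Water stocks were serially diluted in MHB (256 to 0.5 µg/mL) and mixed 1:1 with the inoculum. Plates ran 16-20 h at 37 °C. MIC was read visually. Each concentration was tested in duplicate, and the experiment was repeated at least twice.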

Klebsiella pneumoniae [4] = experiment: Antibacterial activity against carbapenem-resistant Klebsiella pneumoniae clinical isolate 5 assessed as reduction in bacterial growth incubated for 16 to 20 hrs by CLSI-based broth microdilution method; assay type: functional; conditions: time 16-20 hrs; how it was run: as §1
Escherichia coli [5] = experiment: Antibiofilm activity against Escherichia coli ATCC 25922 assessed as inhibition of biofilm formation incubated for 24 hrs by crystal violet staining assay; assay type: functional
How it was run: (§3)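 Twofold serial dilutions in MHB received 1:1000-diluted exponential-phase bacteria and were incubated 24 h at 37 °C. Wells were rinsed, stained with 0.1% crystal violet for 10 min and dissolved in ethanol, and OD540 was read. MBIC80 was the concentration inhibiting 80% of biofilm formation versus untreated wells, taken from dose-response curves.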

Klebsiella pneumoniae [6] = experiment: Antibacterial activity against carbapenem-resistant Klebsiella pneumoniae clinical isolate 6 assessed as reduction in bacterial growth incubated for 16 to 20 hrs by CLSI-based broth microdilution method; assay type: functional; conditions: time 16-20 hrs; how it was run: as §1
Cell membrane [7] = experiment: Induction of inner membrane permeabilization in Staphylococcus aureus ATCC 29213 at 20 ug/ml measured for 12 mins by propidium iodide staining based fluorescence microscopic analysis; conditions: dose 20.0 µg/ml
How it was run: (§4)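 Mid-log bacteria were washed and resuspended at ~10^8 CFU/mL and preincubated with propidium iodide (10 µM stock) for 30 min (S. aureus) or 40 min (E. coli). Fluorescence (ex 535/em 617 nm) was read on a plate for an 8 min baseline, then every 2 min for 12 min after compound at 20 µg/mL final. Water served as control.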

Staphylococcus aureus [8] = experiment: Antibiofilm activity against Staphylococcus aureus ATCC 29213 assessed as inhibition of biofilm formation incubated for 24 hrs by crystal violet staining assay; assay type: functional; how it was run: as §3
Cell membrane [9] = experiment: Induction of inner membrane permeabilization in Escherichia coli ATCC 25922 at 20 ug/ml measured for 12 mins by propidium iodide staining based fluorescence microscopic analysis; conditions: dose 20.0 µg/ml; how it was run: as §4
Enterobacteriaceae [10] = experiment: Antibacterial activity against NDM1 producing carbapenem-resistant Enterobacteriaceae clinical isolate 6 assessed as reduction in bacterial growth incubated for 16 to 20 hrs by CLSI-based broth microdilution method; assay type: functional; conditions: time 16-20 hrs; how it was run: as §1
Enterobacteriaceae [11] = experiment: Antibacterial activity against NDM1 producing carbapenem-resistant Enterobacteriaceae clinical isolate 8 assessed as reduction in bacterial growth incubated for 16 to 20 hrs by CLSI-based broth microdilution method; assay type: functional; conditions: time 16-20 hrs; how it was run: as §1
Enterobacteriaceae [12] = experiment: Antibacterial activity against NDM1 producing carbapenem-resistant Enterobacteriaceae clinical isolate 7 assessed as reduction in bacterial growth incubated for 16 to 20 hrs by CLSI-based broth microdilution method; assay type: functional; conditions: time 16-20 hrs; how it was run: as §1
Enterobacteriaceae [13] = experiment: Antibacterial activity against NDM1 producing carbapenem-resistant Enterobacteriaceae clinical isolate 1 assessed as reduction in bacterial growth incubated for 16 to 20 hrs by CLSI-based broth microdilution method; assay type: functional; conditions: time 16-20 hrs; how it was run: as §1
Klebsiella pneumoniae [14] = experiment: Antibacterial activity against carbapenem-resistant Klebsiella pneumoniae clinical isolate 9 assessed as reduction in bacterial growth incubated for 16 to 20 hrs by CLSI-based broth microdilution method; assay type: functional; conditions: time 16-20 hrs; how it was run: as §1
Klebsiella pneumoniae [15] = experiment: Antibacterial activity against carbapenem-resistant Klebsiella pneumoniae clinical isolate 8 assessed as reduction in bacterial growth incubated for 16 to 20 hrs by CLSI-based broth microdilution method; assay type: functional; conditions: time 16-20 hrs; how it was run: as §1
Enterobacteriaceae [16] = experiment: Antibacterial activity against NDM1 producing carbapenem-resistant Enterobacteriaceae clinical isolate 4 assessed as reduction in bacterial growth incubated for 16 to 20 hrs by CLSI-based broth microdilution method; assay type: functional; conditions: time 16-20 hrs; how it was run: as §1
Klebsiella pneumoniae [17] = experiment: Antibacterial activity against carbapenem-resistant Klebsiella pneumoniae clinical isolate 4 assessed as reduction in bacterial growth incubated for 16 to 20 hrs by CLSI-based broth microdilution method; assay type: functional; conditions: time 16-20 hrs; how it was run: as §1
Klebsiella pneumoniae [18] = experiment: Antibacterial activity against carbapenem-resistant Klebsiella pneumoniae clinical isolate 2 assessed as reduction in bacterial growth incubated for 16 to 20 hrs by CLSI-based broth microdilution method; assay type: functional; conditions: time 16-20 hrs; how it was run: as §1
Enterobacteriaceae [19] = experiment: Antibacterial activity against NDM1 producing carbapenem-resistant Enterobacteriaceae clinical isolate 3 assessed as reduction in bacterial growth incubated for 16 to 20 hrs by CLSI-based broth microdilution method; assay type: functional; conditions: time 16-20 hrs; how it was run: as §1
Cell membrane [20] = experiment: Induction of cytoplasmic membrane depolarization in Escherichia coli ATCC 25922 at 20 ug/ml measured for 12 mins by DiSC35 dye-based fluorescence assay; assay type: subcellular; conditions: dose 20.0 µg/ml
How it was run: (§5)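 Mid-log bacteria were washed and resuspended at ~10^8 CFU/mL: S. aureus in PBS, E. coli in 5 mM HEPES/5 mM glucose/100 mM KCl (1:1:1). Cells were loaded with diSC35 (10 µM stock) for 30 min (S. aureus) or 40 min (E. coli, plus EDTA). Fluorescence (ex 622/em 670 nm) was read for an 8 min baseline, then every 2 min for 12 min after compound at 20 µg/mL final. Water served as control.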

Enterobacteriaceae [21] = experiment: Antibacterial activity against NDM1 producing carbapenem-resistant Enterobacteriaceae clinical isolate 10 assessed as reduction in bacterial growth incubated for 16 to 20 hrs by CLSI-based broth microdilution method; assay type: functional; conditions: time 16-20 hrs; how it was run: as §1
Enterobacteriaceae [22] = experiment: Antibacterial activity against NDM1 producing carbapenem-resistant Enterobacteriaceae clinical isolate 5 assessed as reduction in bacterial growth incubated for 16 to 20 hrs by CLSI-based broth microdilution method; assay type: functional; conditions: time 16-20 hrs; how it was run: as §1
Klebsiella pneumoniae [23] = experiment: Antibacterial activity against carbapenem-resistant Klebsiella pneumoniae clinical isolate 3 assessed as reduction in bacterial growth incubated for 16 to 20 hrs by CLSI-based broth microdilution method; assay type: functional; conditions: time 16-20 hrs; how it was run: as §1
[24] = Hemolytic activity in sheep RBC incubated for 1 hr; assay type: ADME, cell-based, Ovis aries, Erythrocyte; conditions: sheep red blood cells (erythrocytes)
How it was run: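 Sheep RBCs were resuspended at 5% in PBS and mixed 3:1 with serial dilutions (2560 to 5 µg/mL, pre-mixing levels), then incubated 1 h at 37 °C. After centrifugation, supernatant A540 was read. Hemolysis % was calculated as (A−A0)/(Atotal−A0)×100, with untreated RBCs as 0% and 0.1% Triton X-100 as total lysis.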

Klebsiella pneumoniae [25] = experiment: Antibacterial activity against carbapenem-resistant Klebsiella pneumoniae clinical isolate 10 assessed as reduction in bacterial growth incubated for 16 to 20 hrs by CLSI-based broth microdilution method; assay type: functional; conditions: time 16-20 hrs; how it was run: as §1
Klebsiella pneumoniae [26] = experiment: Antibacterial activity against carbapenem-resistant Klebsiella pneumoniae clinical isolate 1 assessed as reduction in bacterial growth incubated for 16 to 20 hrs by CLSI-based broth microdilution method; assay type: functional; conditions: time 16-20 hrs; how it was run: as §1
Enterobacteriaceae [27] = experiment: Antibacterial activity against NDM1 producing carbapenem-resistant Enterobacteriaceae clinical isolate 2 assessed as reduction in bacterial growth incubated for 16 to 20 hrs by CLSI-based broth microdilution method; assay type: functional; conditions: time 16-20 hrs; how it was run: as §1
Cell membrane [28] = experiment: Induction of cytoplasmic membrane depolarization in Staphylococcus aureus ATCC 29213 at 20 ug/ml measured for 12 mins by DiSC35 dye-based fluorescence assay; assay type: subcellular; conditions: dose 20.0 µg/ml; how it was run: as §5
Staphylococcus aureus [29] = experiment: Antibiofilm activity against 24 hrs preformed biofilm of Staphylococcus aureus ATCC 29213 assessed as eradication of preformed biofilm incubated for 24 hrs by crystal violet staining assay; assay type: functional
Cell membrane [30] = experiment: Induction of outer membrane permeabilization in Escherichia coli ATCC 25922 at 20 ug/ml measured for 12 mins by NPN dye based fluorescence assay; conditions: dose 20.0 µg/ml
How it was run: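 Mid-log E. coli in HEPES/glucose/KCl at ~10^8 CFU/mL was preincubated 40 min with N-phenylnaphthylamine (10 µM stock). Fluorescence (ex 350/em 420 nm) was read for an 8 min baseline, then every 2 min for 12 min after compound at 20 µg/mL final. Water served as control.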

Salmonella enterica = experiment: Antibacterial activity against Salmonella enterica ATCC 8387 assessed as reduction in bacterial growth incubated for 16 to 20 hrs by CLSI-based broth microdilution method; assay type: functional; conditions: time 16-20 hrs; how it was run: as §2
Escherichia coli [31] = experiment: Antibiofilm activity against 24 hrs preformed biofilm of Escherichia coli ATCC 25922 assessed as eradication of preformed biofilm incubated for 24 hrs by crystal violet staining assay; assay type: functional

## CC(=O)NC[C@H]1CN(c2ccc(N3CCOCC3)c(F)c2)C(=O)O1 [LINEZOLID]
Klebsiella pneumoniae [1]
  MIC: > 64 µg/mL
Enterobacteriaceae [2]
  MIC: > 64 µg/mL
Escherichia coli [3]
  MIC: > 64 µg/mL
Klebsiella pneumoniae [4]
  MIC: > 64 µg/mL
Escherichia coli [5]
  MBIC80: >128 µg/mL
  MBIC90: >128 µg/mL
Klebsiella pneumoniae [6]
  MIC: > 64 µg/mL
Cell membrane [7]
  Activity: inactive
Staphylococcus aureus [8]
  MBIC80: 26.8 µg/mL
  MBIC90: 36.1 µg/mL
Cell membrane [9]
  Activity: inactive
Enterobacteriaceae [10]
  MIC: > 64 µg/mL
Enterobacteriaceae [11]
  MIC: > 64 µg/mL
Enterobacteriaceae [12]
  MIC: > 64 µg/mL
Enterobacteriaceae [13]
  MIC: > 64 µg/mL
Klebsiella pneumoniae [14]
  MIC: > 64 µg/mL
Klebsiella pneumoniae [15]
  MIC: > 64 µg/mL
Enterobacteriaceae [16]
  MIC: > 64 µg/mL
Klebsiella pneumoniae [17]
  MIC: > 64 µg/mL
Klebsiella pneumoniae [18]
  MIC: > 64 µg/mL
Enterobacteriaceae [19]
  MIC: > 64 µg/mL
Cell membrane [20]
  Activity: inactive
Enterobacteriaceae [21]
  MIC: > 64 µg/mL
Enterobacteriaceae [22]
  MIC: > 64 µg/mL
Klebsiella pneumoniae [23]
  MIC: > 64 µg/mL
[24]
  HC50 at 1 h: 550 µg/mL
Klebsiella pneumoniae [25]
  MIC: > 64 µg/mL
Klebsiella pneumoniae [26]
  MIC: > 64 µg/mL
Enterobacteriaceae [27]
  MIC: > 64 µg/mL
Cell membrane [28]
  Activity: inactive
Staphylococcus aureus [29]
  MBEC: >128 µg/mL
  MBEC80: >128 µg/mL
  MBEC90: >128 µg/mL
Cell membrane [30]
  Activity: inactive
Salmonella enterica
  MIC: > 64 µg/mL
Escherichia coli [31]
  MBEC: >128 µg/mL
  MBEC80: >128 µg/mL
  MBEC90: >128 µg/mL
